Source: the M2OR odorant receptor database

Legend:
Settings in all cases: stereoisomer not certain
OR52I1 (Homo sapiens) = biological target: T1, OR52I1 (Homo sapiens) (UniProt Q8NGK6)
T1 sequence (whole entry): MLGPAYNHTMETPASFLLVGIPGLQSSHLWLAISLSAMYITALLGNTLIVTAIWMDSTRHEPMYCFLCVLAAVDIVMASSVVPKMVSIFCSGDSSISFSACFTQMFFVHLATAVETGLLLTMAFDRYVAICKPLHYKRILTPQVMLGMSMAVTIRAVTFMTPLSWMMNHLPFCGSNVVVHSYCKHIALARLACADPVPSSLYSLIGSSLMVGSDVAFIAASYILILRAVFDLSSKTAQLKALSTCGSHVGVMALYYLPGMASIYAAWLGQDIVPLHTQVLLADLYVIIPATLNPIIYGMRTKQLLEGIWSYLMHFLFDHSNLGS
How it was run: (§1)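 Each receptor–molecule pair is labelled responsive or non-responsive (inactive) according to whether the original authors judged the measured signal statistically different from baseline. The data were taken from the main text and supplementary material of published papers and checked for typos and inconsistencies. Assay methods differed by source, with transient luciferase assays in mammalian cell lines being common.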

OR52I2 (Homo sapiens) = biological target: T2, OR52I2 (Homo sapiens) (UniProt Q8NH67)
T2 sequence (whole entry): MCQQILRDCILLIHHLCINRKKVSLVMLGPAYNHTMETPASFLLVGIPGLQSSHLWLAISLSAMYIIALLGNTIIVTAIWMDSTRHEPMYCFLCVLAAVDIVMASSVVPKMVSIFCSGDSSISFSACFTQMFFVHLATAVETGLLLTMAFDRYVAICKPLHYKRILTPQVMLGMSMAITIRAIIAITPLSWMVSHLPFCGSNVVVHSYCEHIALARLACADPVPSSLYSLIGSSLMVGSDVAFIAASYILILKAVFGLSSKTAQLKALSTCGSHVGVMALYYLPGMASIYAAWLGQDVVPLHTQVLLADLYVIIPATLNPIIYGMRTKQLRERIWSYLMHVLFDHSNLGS
How it was run: as §1

OR52J3 (Homo sapiens) = OR52J3 (Homo sapiens) (UniProt Q8NH60)
OR52J3 (Homo sapiens), sequence (Q8NH60 whole entry): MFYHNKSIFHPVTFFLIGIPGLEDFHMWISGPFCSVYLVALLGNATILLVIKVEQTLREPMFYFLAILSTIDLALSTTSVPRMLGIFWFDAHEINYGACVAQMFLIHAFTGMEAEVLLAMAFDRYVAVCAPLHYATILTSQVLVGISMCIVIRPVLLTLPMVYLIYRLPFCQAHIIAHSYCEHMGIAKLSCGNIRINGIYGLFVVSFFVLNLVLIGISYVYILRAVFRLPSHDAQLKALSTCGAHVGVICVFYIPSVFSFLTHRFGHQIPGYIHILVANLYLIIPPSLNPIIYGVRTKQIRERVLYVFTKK
How it was run: as §1

OR52K1 (Homo sapiens) = biological target: T3, OR52K1 (Homo sapiens) (UniProt Q8NGK4)
T3 sequence (whole entry): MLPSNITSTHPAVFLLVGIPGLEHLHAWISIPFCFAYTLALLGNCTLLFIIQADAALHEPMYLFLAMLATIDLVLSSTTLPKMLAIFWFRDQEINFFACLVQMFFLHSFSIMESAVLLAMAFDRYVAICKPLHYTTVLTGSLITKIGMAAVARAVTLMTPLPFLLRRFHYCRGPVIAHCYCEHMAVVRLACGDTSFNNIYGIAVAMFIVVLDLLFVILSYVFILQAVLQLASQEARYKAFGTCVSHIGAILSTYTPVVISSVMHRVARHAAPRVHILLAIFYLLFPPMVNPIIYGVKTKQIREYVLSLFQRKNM
How it was run: as §1

OR52K2 (Homo sapiens) = biological target: T4, OR52K2 (Homo sapiens) (UniProt Q8NGK3)
T4 sequence (whole entry): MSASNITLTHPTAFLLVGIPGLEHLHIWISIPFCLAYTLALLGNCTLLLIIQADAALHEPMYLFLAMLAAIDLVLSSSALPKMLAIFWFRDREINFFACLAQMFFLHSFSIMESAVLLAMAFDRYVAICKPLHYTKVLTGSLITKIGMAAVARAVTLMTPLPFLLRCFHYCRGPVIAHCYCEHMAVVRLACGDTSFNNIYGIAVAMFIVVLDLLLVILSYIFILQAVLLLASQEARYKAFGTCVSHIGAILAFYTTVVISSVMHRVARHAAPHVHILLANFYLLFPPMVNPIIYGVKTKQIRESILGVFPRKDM
How it was run: as §1

OR52L1 (Homo sapiens) = biological target: T5, OR52L1 (Homo sapiens) (UniProt Q8NGH7)
T5 sequence (whole entry): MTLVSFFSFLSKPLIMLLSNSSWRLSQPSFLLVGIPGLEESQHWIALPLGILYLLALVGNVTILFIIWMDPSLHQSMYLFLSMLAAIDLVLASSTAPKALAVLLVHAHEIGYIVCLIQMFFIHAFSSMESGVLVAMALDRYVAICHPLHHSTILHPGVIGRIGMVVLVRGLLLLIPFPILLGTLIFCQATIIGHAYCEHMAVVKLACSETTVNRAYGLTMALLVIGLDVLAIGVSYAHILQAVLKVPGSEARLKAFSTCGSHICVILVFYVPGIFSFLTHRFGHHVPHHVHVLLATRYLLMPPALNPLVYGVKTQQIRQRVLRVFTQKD
How it was run: as §1

OR52M1 (Homo sapiens) = biological target: T6, OR52M1 (Homo sapiens) (UniProt Q8NGK5)
T6 sequence (whole entry): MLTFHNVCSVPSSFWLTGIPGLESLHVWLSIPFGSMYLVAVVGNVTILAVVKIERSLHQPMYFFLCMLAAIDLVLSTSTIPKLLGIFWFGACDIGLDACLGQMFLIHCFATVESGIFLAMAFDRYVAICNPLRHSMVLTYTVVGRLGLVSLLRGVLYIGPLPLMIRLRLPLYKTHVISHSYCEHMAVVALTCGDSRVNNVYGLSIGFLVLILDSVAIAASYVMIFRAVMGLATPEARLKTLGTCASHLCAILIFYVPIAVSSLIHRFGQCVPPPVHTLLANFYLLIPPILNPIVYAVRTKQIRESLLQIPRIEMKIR
How it was run: as §1

OR52N1 (Homo sapiens) = biological target: T7, OR52N1 (Homo sapiens) (UniProt Q8NH53)
T7 sequence (whole entry): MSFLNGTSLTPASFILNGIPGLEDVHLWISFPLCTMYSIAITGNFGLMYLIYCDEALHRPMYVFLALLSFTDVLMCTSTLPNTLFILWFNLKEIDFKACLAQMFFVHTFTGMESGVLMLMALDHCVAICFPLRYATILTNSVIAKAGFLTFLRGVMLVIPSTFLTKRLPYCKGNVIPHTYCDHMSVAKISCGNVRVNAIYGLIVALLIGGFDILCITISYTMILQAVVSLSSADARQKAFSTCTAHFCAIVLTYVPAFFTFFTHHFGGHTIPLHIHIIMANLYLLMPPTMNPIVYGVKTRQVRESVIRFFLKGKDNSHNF
How it was run: as §1

OR52N2 (Homo sapiens) = biological target: T8, OR52N2 (Homo sapiens) (UniProt Q8NGI0)
T8 sequence (whole entry): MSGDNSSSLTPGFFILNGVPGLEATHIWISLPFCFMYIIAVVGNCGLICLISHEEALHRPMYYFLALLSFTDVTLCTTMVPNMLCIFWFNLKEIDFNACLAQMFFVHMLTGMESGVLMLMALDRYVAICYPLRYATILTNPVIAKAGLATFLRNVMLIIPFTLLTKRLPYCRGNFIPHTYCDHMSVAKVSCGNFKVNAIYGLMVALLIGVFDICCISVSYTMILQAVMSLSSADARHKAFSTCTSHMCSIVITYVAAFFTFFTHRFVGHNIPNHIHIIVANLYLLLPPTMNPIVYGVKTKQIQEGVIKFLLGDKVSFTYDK
How it was run: as §1

OR52N4 (Homo sapiens) = biological target: T9, OR52N4 (Homo sapiens) (UniProt Q8NGI2)
T9 sequence (whole entry): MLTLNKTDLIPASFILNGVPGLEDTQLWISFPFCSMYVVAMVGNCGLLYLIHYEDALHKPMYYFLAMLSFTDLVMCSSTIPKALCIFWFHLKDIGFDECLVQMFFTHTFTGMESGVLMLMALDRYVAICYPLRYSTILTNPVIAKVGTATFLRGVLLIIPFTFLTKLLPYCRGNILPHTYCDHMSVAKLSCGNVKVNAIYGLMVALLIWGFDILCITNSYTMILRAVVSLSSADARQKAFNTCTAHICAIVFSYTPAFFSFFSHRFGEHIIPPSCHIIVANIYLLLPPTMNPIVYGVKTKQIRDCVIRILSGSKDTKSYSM
How it was run: as §1

OR52N5 (Homo sapiens) = biological target: T10, OR52N5 (Homo sapiens) (UniProt Q8NH56)
T10 sequence (whole entry): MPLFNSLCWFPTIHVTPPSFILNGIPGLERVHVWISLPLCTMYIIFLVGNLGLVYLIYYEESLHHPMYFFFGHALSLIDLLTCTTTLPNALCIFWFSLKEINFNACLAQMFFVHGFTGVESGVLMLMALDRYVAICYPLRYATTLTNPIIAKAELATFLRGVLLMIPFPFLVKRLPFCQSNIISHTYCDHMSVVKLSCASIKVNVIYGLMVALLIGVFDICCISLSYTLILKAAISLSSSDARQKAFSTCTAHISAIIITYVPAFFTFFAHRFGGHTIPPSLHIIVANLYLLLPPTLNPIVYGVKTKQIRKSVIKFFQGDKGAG
How it was run: as §1

OR52R1 (Homo sapiens) = biological target: T11, OR52R1 (Homo sapiens) (UniProt Q8NGF1)
T11 sequence (whole entry): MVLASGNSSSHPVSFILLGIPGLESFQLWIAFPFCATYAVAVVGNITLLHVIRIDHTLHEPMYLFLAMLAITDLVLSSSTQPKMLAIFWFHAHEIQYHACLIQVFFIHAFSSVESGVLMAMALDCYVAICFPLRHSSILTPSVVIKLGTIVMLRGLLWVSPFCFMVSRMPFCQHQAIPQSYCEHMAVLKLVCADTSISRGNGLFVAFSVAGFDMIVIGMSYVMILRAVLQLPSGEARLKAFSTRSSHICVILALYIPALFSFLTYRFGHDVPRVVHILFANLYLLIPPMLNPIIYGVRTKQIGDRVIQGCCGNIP
How it was run: as §1

OR52W1 (Homo sapiens) = biological target: T12, OR52W1 (Homo sapiens) (UniProt Q6IF63)
T12 sequence (whole entry): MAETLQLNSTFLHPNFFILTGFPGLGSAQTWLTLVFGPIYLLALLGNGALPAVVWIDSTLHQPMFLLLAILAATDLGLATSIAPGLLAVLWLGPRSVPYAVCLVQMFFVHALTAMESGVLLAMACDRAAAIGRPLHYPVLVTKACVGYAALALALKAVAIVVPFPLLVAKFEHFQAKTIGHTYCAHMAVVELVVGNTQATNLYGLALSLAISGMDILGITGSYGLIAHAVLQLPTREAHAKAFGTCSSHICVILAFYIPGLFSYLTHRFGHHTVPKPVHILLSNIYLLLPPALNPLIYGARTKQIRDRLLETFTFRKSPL
How it was run: as §1

OR56A1 (Homo sapiens) = biological target: T13, OR56A1 (Homo sapiens) (UniProt Q8NGH5)
T13 sequence (whole entry): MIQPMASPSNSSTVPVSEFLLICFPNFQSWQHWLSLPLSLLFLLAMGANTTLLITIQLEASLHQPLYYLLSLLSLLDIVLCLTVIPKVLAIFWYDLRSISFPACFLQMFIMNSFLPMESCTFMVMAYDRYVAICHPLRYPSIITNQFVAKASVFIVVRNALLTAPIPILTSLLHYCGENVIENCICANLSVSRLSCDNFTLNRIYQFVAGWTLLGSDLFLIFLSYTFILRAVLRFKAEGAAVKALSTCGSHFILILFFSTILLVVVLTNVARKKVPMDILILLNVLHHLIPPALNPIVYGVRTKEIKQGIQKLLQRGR
How it was run: as §1

OR56A3 (Homo sapiens) = biological target: T14, OR56A3 (Homo sapiens) (UniProt Q8NH54)
T14 sequence (whole entry): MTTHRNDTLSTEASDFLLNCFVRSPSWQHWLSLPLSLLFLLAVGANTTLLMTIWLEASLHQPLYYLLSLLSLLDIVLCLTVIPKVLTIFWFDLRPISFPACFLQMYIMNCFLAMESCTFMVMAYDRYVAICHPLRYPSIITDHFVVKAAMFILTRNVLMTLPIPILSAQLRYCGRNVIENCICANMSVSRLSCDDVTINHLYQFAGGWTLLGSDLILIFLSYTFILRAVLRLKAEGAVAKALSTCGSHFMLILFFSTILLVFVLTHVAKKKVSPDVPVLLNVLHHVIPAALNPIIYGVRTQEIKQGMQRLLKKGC
How it was run: as §1

OR56A5 (Homo sapiens) = biological target: T15, OR56A5 (Homo sapiens) (UniProt P0C7T3)
T15 sequence (whole entry): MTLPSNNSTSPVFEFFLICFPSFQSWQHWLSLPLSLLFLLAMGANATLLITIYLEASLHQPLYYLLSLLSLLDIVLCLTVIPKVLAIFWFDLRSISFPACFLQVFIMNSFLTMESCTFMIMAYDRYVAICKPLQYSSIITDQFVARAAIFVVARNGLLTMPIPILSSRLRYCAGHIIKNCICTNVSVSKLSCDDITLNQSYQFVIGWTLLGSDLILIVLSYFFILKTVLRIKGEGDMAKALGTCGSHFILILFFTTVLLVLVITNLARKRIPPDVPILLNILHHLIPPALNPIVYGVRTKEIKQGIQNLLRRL
How it was run: as §1

OR56B1 (Homo sapiens) = biological target: T16, OR56B1 (Homo sapiens) (UniProt Q8NGI3)
T16 sequence (whole entry): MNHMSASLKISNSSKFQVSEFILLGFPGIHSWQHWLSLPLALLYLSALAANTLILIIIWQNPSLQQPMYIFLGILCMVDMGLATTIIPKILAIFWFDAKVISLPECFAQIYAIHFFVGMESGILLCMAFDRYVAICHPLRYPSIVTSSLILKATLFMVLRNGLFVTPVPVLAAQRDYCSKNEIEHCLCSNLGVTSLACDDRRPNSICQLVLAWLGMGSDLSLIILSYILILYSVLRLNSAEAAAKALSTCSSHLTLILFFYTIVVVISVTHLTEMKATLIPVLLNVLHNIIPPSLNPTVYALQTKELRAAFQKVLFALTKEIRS
How it was run: as §1

Measured: odorant receptor agonist call

CC1=C(O)C(=O)C(C)O1 (centres undefined)
inactive: OR52I1 (Homo sapiens) | OR52I2 (Homo sapiens) | OR52J3 (Homo sapiens) | OR52K1 (Homo sapiens) | OR52K2 (Homo sapiens) | OR52L1 (Homo sapiens) | OR52M1 (Homo sapiens) | OR52N1 (Homo sapiens) | OR52N2 (Homo sapiens) | OR52N4 (Homo sapiens) | OR52N5 (Homo sapiens) | OR52R1 (Homo sapiens) | OR52W1 (Homo sapiens) | OR56A1 (Homo sapiens) | OR56A3 (Homo sapiens) | OR56A5 (Homo sapiens) | OR56B1 (Homo sapiens)

Cc1cnc(C)c(C)n1
inactive: OR52I1 (Homo sapiens) | OR52I2 (Homo sapiens) | OR52J3 (Homo sapiens) | OR52K1 (Homo sapiens) | OR52K2 (Homo sapiens) | OR52L1 (Homo sapiens) | OR52M1 (Homo sapiens) | OR52N1 (Homo sapiens) | OR52N2 (Homo sapiens) | OR52N4 (Homo sapiens) | OR52N5 (Homo sapiens) | OR52R1 (Homo sapiens) | OR52W1 (Homo sapiens) | OR56A1 (Homo sapiens) | OR56A3 (Homo sapiens) | OR56A5 (Homo sapiens) | OR56B1 (Homo sapiens)
